Calls of active or inactive are those of the source. No cut-off for these calls is given here.
Key:
K562/A02 [1] = test: Potentiation of DOX-induced anti tumor activity against human K562/A02 cells xenografted in BALB/c mouse assessed as reduction in tumor weight at 30 mg/kg, iv administered every 2 days for 14 days measured 24 hrs post-last dose; type: functional, organism-based
In short: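 K562/A02 subcutaneous xenograft mice treated 14 days with DOX with or without modulator; tumors excised and weighed at Day 14.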

K562/A02 [2] = test: Potentiation of DOX-induced anti tumor activity against human K562/A02 cells xenografted in BALB/c mouse assessed as tumor size at 30 mg/kg, iv administered every 2 days for 14 days measured during compound dosing by caliper method (reference value: 610 mm3); type: functional
In short: (§1)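 Mice bearing subcutaneous ABCB1-overexpressing K562/A02 xenografts treated with DOX alone, modulator alone, or combinations (verapamil as comparator) for 14 days; tumor volume measured every two days.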

[3] = Cytotoxicity against human SW620/AD300 cells assessed as cell growth inhibition at 10 uM incubated for 48 hrs by SRB assay relative to control; type: cell-based; details: read-out: GI
[4] = molecular target: T1, ATP-dependent translocase ABCB1 (Homo sapiens, UniProt P08183); test: Reversal of ABCB1-mediated multidrug resistance in human SW620/AD300 cells assessed as increase in Rh123 accumulation at 0.01 to 0.5 uM incubated for 4 hrs by flow cytometry; type: cell-based; details: sw620/ad300, 4 h
In short: (§2)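 SW620 and SW620/AD300 cells exposed to 1 μg/mL rhodamine 123 with or without modulator; intracellular Rh123 content measured; mean ± SD of three independent experiments.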

[5] = molecular target: T1, ATP-dependent translocase ABCB1; test: Reversal of Pgp-mediated DOX resistance in human SW620/AD300 cells assessed as potentiation of DOX-induced cytotoxicity by measuring inhibition of cell proliferation at 1 uM incubated for 48 hrs by SRB assay (reference value: 5.3 +/- 3 %); type: cell-based
[6] = molecular target: T1, ATP-dependent translocase ABCB1; test: Reversal of ABCB1-mediated multidrug resistance in human SW620 cells assessed as reduction in Rh123 efflux at 0.01 to 0.5 uM incubated for 4 hrs by flow cytometry analysis; type: cell-based; details: sw-620, 4 h
In short: (§3)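 Cells pre-loaded with rhodamine 123, then efflux monitored in SW620 and SW620/AD300 cells over a range of modulator levels; mean ± SD of three independent experiments.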

[7] = molecular target: T2, Broad substrate specificity ATP-binding cassette transporter ABCG2 (Homo sapiens, UniProt Q9UNQ0); test: Reversal of ABCG2-mediated mitoxantrone resistance in human NCI-H460/MX20 cells assessed as potentiation of mitoxantrone-induced cytotoxicity by measuring change in mitoxantrone IC50 at 5 uM incubated for 48 hrs by SRB assay relative to mitoxantrone IC50; type: cell-based
T2 sequence (Q9UNQ0 whole entry): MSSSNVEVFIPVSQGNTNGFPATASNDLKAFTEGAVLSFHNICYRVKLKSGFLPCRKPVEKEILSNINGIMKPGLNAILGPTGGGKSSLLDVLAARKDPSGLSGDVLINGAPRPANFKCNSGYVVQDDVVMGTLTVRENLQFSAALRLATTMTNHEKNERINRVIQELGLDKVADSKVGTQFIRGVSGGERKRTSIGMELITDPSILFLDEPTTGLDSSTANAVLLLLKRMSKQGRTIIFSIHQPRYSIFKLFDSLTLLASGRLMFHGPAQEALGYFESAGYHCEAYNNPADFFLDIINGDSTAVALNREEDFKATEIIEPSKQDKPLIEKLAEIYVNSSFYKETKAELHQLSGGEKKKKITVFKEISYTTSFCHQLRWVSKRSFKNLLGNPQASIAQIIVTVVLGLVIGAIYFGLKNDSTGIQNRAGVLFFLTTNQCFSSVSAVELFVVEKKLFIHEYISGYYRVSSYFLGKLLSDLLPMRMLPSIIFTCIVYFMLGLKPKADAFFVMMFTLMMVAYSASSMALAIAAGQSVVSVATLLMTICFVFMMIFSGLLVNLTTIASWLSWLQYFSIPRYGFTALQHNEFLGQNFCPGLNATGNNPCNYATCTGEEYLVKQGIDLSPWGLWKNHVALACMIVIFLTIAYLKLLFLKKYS

[8] = molecular target: T1, ATP-dependent translocase ABCB1; test: Reversal of Pgp-mediated DOX resistance in human SW620/AD300 cells assessed as potentiation of DOX-induced cytotoxicity by measuring change in DOX IC50 at 1 uM incubated for 48 hrs by SRB assay relative to DOX alone; type: cell-based; details: sw620/ad300, 48 h
[9] = molecular target: T2, Broad substrate specificity ATP-binding cassette transporter ABCG2; test: Reversal of ABCG2-mediated mitoxantrone resistance in human NCI-H460/MX20 cells assessed as potentiation of mitoxantrone-induced cytotoxicity by measuring change in mitoxantrone IC50 at 2.5 uM incubated for 48 hrs by SRB assay relative to mitoxantrone IC50; type: cell-based
[10] = molecular target: T3, Multidrug resistance-associated protein 1 (Homo sapiens, UniProt P33527); test: Reversal of ABCC1-mediated vincristine resistance in human KB-CV60 cells assessed as potentiation of vincristine-induced cytotoxicity by measuring change in vincristine IC50 at 2.5 uM incubated for 48 hrs by SRB assay relative to vincristine IC50; type: cell-based
In short: (§4)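 ABCC1-overexpressing KB-CV60 cells: vincristine IC50 determined alone or with modulator at 2.5 or 5 μM; MK571 25 μM reference; reversal fold calculated as IC50 ratio without/with modulator.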

SW620/AD300 = test: Downregulation of ABCB1 expression in human SW620/AD300 cells at 1 to 5 uM incubated for 48 hrs by Western blot analysis; type: functional, cell-based
In short: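 SW620 and SW620/AD300 cells compared for ABCB1 level; SW620/AD300 treated at 0, 1.0, 2.0 or 5.0 μM for 48 h, then ABCB1 protein assessed.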

K562/A02 [11] = test: Effect on tumor size of human K562/A02 cells xenografted in BALB/c mouse at 30 mg/kg, iv administered every 2 days for 14 days measured during compound dosing by caliper method; type: ADME, organism-based; details: in vivo; in short: as §1
[12] = molecular target: T1, ATP-dependent translocase ABCB1; test: Reversal of ABCB1-mediated multidrug resistance in human SW620/AD300 cells assessed as reduction in Rh123 efflux incubated for 4 hrs by flow cytometry analysis; type: cell-based; details: sw620/ad300, 4 h; in short: as §3
[13] = Cytotoxicity against human NCI-H460/MX20 cells assessed as effect on cell proliferation at 2.5 to 5 uM measured after 48 hrs by SRB assay; type: cell-based
[14] = Cytotoxicity against human KB-CV60 cells assessed as effect on cell proliferation at 2.5 to 5 uM measured after 48 hrs by SRB assay; type: cell-based
[15] = molecular target: T1, ATP-dependent translocase ABCB1; test: Binding affinity to ABCB1 in human SW620/AD300 cells assessed as increase in thermal stability of ABCB1 at 20 uM incubated for 30 to 60 mins followed by heating at 40.5 to 59.5 degC by […]; type: cell-based; details: sw620/ad300, 20 µM
SW-620 = test: Induction of Rh123 accumulation in human SW620 cells at 0.01 to 0.5 uM incubated for 4 hrs by flow cytometry; type: functional, cell-based; in short: as §2
[16] = molecular target: T3, Multidrug resistance-associated protein 1; test: Reversal of ABCC1-mediated vincristine resistance in human KB-CV60 cells assessed as potentiation of vincristine-induced cytotoxicity by measuring change in vincristine IC50 at 5 uM incubated for 48 hrs by SRB assay relative to vincristine IC50; type: cell-based; in short: as §4

T1 sequence (P08183 whole entry): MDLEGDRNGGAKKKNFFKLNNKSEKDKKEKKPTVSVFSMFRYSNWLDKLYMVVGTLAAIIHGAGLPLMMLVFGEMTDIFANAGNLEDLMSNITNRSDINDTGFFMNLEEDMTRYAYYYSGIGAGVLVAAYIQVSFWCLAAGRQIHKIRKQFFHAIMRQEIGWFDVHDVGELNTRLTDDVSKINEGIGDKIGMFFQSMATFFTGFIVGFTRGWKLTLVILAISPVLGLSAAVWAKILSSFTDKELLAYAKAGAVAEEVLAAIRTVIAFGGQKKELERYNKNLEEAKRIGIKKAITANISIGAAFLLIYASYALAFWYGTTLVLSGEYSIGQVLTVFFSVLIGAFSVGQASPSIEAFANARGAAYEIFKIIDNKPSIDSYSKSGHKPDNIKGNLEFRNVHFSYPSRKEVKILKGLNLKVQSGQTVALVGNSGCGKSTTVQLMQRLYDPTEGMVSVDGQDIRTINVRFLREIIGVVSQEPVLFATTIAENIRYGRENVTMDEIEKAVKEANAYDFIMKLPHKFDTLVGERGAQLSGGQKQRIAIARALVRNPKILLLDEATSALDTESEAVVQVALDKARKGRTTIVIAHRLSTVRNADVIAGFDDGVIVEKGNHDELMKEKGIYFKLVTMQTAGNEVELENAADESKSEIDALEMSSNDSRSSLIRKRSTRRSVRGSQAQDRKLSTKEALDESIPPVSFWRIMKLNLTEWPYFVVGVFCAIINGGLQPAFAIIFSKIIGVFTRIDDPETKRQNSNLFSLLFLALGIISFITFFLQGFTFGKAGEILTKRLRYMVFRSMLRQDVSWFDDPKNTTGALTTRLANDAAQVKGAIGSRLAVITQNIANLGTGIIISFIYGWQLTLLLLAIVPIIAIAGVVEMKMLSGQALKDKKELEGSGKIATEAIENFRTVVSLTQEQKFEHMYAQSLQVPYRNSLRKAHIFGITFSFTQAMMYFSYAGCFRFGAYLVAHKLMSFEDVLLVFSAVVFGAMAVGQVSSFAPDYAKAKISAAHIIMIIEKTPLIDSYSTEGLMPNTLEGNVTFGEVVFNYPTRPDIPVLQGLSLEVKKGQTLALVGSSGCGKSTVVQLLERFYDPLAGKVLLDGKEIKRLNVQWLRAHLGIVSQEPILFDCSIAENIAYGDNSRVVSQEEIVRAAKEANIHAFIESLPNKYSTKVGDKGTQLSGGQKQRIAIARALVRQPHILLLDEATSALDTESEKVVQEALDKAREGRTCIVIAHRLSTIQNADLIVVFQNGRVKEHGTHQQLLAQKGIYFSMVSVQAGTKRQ
T3 sequence (P33527 whole entry): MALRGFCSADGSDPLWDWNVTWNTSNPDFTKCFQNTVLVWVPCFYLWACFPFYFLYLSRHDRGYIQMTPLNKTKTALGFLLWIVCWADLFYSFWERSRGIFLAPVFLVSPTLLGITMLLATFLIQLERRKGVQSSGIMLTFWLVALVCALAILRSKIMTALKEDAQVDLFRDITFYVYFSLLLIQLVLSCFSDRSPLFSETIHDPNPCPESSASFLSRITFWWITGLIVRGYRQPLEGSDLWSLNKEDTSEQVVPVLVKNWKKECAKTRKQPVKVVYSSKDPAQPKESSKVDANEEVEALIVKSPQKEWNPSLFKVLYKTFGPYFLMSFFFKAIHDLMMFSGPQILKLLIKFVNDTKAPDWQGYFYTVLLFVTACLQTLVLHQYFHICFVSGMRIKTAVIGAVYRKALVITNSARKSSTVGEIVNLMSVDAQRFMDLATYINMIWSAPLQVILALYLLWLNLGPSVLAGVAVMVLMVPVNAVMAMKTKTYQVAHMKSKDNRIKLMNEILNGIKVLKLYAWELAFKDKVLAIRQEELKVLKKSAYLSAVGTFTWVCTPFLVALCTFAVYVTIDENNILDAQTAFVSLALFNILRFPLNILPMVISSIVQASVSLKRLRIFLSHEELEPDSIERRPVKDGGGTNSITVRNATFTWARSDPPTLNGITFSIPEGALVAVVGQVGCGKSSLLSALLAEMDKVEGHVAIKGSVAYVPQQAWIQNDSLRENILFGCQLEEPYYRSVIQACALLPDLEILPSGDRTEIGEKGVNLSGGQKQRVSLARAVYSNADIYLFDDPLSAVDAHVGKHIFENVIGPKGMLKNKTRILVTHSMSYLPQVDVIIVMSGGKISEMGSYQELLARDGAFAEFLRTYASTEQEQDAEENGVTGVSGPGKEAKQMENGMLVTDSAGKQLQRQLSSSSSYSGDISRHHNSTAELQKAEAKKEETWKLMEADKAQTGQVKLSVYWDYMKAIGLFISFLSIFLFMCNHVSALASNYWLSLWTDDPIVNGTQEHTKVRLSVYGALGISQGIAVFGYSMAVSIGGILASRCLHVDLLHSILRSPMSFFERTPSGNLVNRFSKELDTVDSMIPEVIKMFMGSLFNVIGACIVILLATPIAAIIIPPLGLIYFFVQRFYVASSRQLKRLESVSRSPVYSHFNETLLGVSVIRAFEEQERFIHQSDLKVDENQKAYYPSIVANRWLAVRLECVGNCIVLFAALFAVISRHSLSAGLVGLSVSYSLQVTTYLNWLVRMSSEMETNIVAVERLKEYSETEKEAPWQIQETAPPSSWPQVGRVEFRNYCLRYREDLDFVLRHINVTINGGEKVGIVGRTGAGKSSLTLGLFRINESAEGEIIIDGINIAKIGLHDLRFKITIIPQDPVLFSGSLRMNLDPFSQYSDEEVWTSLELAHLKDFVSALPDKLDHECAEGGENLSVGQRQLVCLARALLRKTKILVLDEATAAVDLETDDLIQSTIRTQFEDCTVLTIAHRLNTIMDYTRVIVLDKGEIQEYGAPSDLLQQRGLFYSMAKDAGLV

Activity [4]: Active
Activity [6]: Not Active
Activity [12]: Dose-dependent effect
Activity [15]: Active
Compound: COc1cc2c(cc1OC)CN(CCc1ccc(NC(=O)/C=C/c3ccc(Oc4ccc(-c5ccccn5)c(Cl)c4)nc3)cc1)CC2
Activity (K562/A02 [1]): Active
Activity (K562/A02 [2]): 437 mm3
inhibition at 48 h, 10 µM [3]: 9.7%
inhibition at 1 µM [5]: 60.3%
fold change (FC) [7]: 2.32
fold change (FC) [8]: 59.63
fold change (FC) [9]: 0.99
fold change (FC) [10]: 1.12
Activity (SW620/AD300): inactive
Activity (K562/A02 [11]): Non-Toxic
Activity [13]: Non-Toxic
Activity [14]: Non-Toxic
Activity (SW-620): inactive
fold change (FC) [16]: 1.43

Reference: ChEMBL document CHEMBL4602721, “Discovery of Potent Inhibitors against P-Glycoprotein-Mediated Multidrug Resistance Aided by Late-Stage Functionalization of a 2-(4-(Pyridin-2-yl)phenoxy)pyridine Analogue” (J Med Chem, 2020)
